Columns and labels:
GABA B receptor [1] = molecular target: T1, GABA B receptor (Rattus norvegicus, UniProt O88871+Q9Z0U4); experiment: (§1) Inhibition of [3H]CGP-27492 binding to Gamma-aminobutyric acid type B receptor of rat cortex
[2] = test system: GABA-A receptor; anion channel; experiment: Inhibition of [3H]muscimol binding to GABA-A receptor of rat cortex; assay type: tissue-based
GABA-B receptor [3] = molecular target: T2, GABA-B receptor (Homo sapiens, UniProt O75899+Q9UBS5); experiment: Inhibition of [3H]-baclofen binding to Gamma-aminobutyric acid type B receptor of cat cerebellum; assay type: tissue-based, Felis catus; details: target entry is the homologue from another species
Rattus norvegicus [4] = experiment: Deterioration of rotarod performance of rats 1-2 hour after subcutaneous administration of compound; assay type: functional, organism-based
Rattus norvegicus [5] = experiment: Deterioration of rotarod performance of rats 0.5-1 hour after subcutaneous administration of compound; assay type: functional, organism-based
Outline: (§2)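 Male Sprague-Dawley rats (120-140 g), eight per dose. Compound is dissolved in water and given orally (5 mL/kg) or subcutaneously into the neck (2 mL/kg). Rats are pre-trained to stay 300 s on an 11 rpm, 6 cm cylinder. Time on the rod (maximum 300 s) is recorded at 0.5-1 h after sc or 1.5-2 h after po dosing. EC50 is the dose in µmol/kg at which 50% fall off within ≤150 s, estimated by Probit.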

[6] = Inhibition of [3H]- 5-HT binding to 5-hydroxytryptamine 1 receptor at 10e-5 M
[7] = molecular target: T3, Serotonin 2 (5-HT2) receptor (Homo sapiens) (UniProt P41595+P28223+P28335); experiment: Inhibition of [3H]ketanserin binding to 5-hydroxytryptamine 2 receptor at 10e-5 M; assay type: protein assay
[8] = molecular target: Serotonin 3 (5-HT3) receptor (Homo sapiens) (UniProt P46098+A5X5Y0+O95264+Q70Z44+Q8WXA8); experiment: Inhibition of [3H]- BRL 43 694 binding to 5-hydroxytryptamine 3 receptor at 10e-5 M; assay type: protein-complex assay
[9] = molecular target: T4, Adenosine receptor A1 (Homo sapiens) (UniProt P30542); experiment: Inhibition of [3H]- N-6-CA binding to Adenosine A1 receptor at 10e-5 M
T4 sequence (whole entry): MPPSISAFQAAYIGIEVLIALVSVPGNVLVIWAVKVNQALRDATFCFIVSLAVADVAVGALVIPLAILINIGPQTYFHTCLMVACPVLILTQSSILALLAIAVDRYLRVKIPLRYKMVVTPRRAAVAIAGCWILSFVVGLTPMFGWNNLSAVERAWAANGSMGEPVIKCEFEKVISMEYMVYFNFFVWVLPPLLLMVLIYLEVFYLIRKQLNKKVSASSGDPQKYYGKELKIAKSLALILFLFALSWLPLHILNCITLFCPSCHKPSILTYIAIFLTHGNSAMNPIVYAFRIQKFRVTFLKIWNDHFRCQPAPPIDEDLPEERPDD

[10] = molecular target: Adrenergic receptor alpha-2 (Homo sapiens) (UniProt P08913+P18825+P18089); experiment: Inhibition of [3H]- clonidine binding to Alpha-2 adrenergic receptor at 10e-5 M; assay type: protein assay
[11] = molecular target: Adrenergic receptor alpha-1 (Homo sapiens) (UniProt P35348+P25100+P35368); experiment: Inhibition [3H]- prazosin binding to Alpha-1 adrenergic receptor at 10e-5 M; assay type: protein assay
[12] = molecular target: T5, GABA-A receptor; anion channel (Homo sapiens) (UniProt P14867+P47870+P18507+P28472+P48169+Q99928+Q9UN88+P34903+O00591+O14764+Q8N1C3+P18505+P78334+P47869+P31644+Q16445); experiment: Inhibition of [3H]- flunitrazepam binding to GABA-A benzodiazepine receptor at 10e-5 M; assay type: protein-complex assay
[13] = molecular target: T6, Adrenergic receptor beta (Homo sapiens) (UniProt P08588+P07550+P13945); experiment: Inhibition of [3H]- DHA binding to Beta adrenergic receptor; assay type: protein assay; details: concentration not given here
[14] = molecular target: T5, GABA-A receptor; anion channel (Homo sapiens); experiment: Inhibition of [3H]- muscimol binding to Gamma-aminobutyric acid A (GABA-A) receptor at 10e-5 M; assay type: protein-complex assay
GABA B receptor [15] = molecular target: T1, GABA B receptor; experiment: as §1; remark: listed apart in the source
Outline: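 Displacement of [3H]CGP27492 from rat cerebral cortex membranes, in triplicate. Nonspecific binding defined with 10 µM (R)-(-)-baclofen. IC50 obtained by computer curve fitting to a single-site model.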

[16] = molecular target: Histamine H1 receptor (Homo sapiens) (UniProt P35367); experiment: Inhibition of [3H]- doxepine binding to histamine 1 receptor at 10e-5 M
[17] = The compound was tested for blockade of the monosynaptic reflexes in the hemisected neonatal spinal cord; assay type: functional, Rattus norvegicus
[18] = molecular target: Muscarinic acetylcholine receptor (Homo sapiens) (UniProt P20309+P08173+P11229+P08172+P08912); experiment: Inhibition of [3H]CMD binding to muscarinic ACh receptor at 10e-5 M; assay type: protein assay
[19] = molecular target: Mu-type opioid receptor (Homo sapiens) (UniProt P35372); experiment: Inhibition of [3H]- naloxone binding to mu-opiate receptor at 10e-5 M
Rattus norvegicus [20] = organism: Rattus norvegicus; experiment: The compound was tested for inhibition of release of [3H]GABA from rat cortical slices after electrical stimulation.; assay type: functional
[21] = molecular target: Substance-P receptor (Homo sapiens) (UniProt P25103); experiment: Inhibition of [3H]-substance P binding to Tachykinin receptor 1 at 10e-5 M
[22] = molecular target: T3, Serotonin 2 (5-HT2) receptor (Homo sapiens); experiment: Ketanserin binding to 5-hydroxytryptamine 2 receptor at 10e-5 M; assay type: protein assay
GABA-B receptor [23] = molecular target: T2, GABA-B receptor; experiment: Inhibition of [3H]CGP-27492 binding to cat Gamma-aminobutyric acid type B receptor; assay type: protein-complex assay, Felis catus; details: target entry is the homologue from another species
[24] = molecular target: T6, Adrenergic receptor beta (Homo sapiens); experiment: Inhibition of [3H]- DHA binding to Beta adrenergic receptor at 10e-5 M; assay type: protein assay
[25] = molecular target: GABA-B receptor (Homo sapiens) (UniProt Q9UBS5+O75899); experiment: Inhibition of [3H]baclofen binding to Gamma-aminobutyric acid type B receptor of cat cerebellum at 10e-5 M; assay type: tissue-based; details: Felis catus, target entry is the homologue from another species
GABA-B receptor [26] = molecular target: T2, GABA-B receptor; experiment: Inhibition of [3H]baclofen binding to Gamma-aminobutyric acid type B receptor of cat cerebellum; assay type: tissue-based, Felis catus; details: target entry is the homologue from another species
Outline: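 Cat cerebellar synaptosomal membranes (200-300 µg protein), prepared by sucrose density gradient, lysis, freezing and repeated washes. […] Stopped by centrifugation and pellet counted. Run in triplicate. Nonspecific binding with 10 µM (R)-(-)-baclofen. IC50 from single-site curve fit.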

Rattus norvegicus [27] = experiment: Deterioration of rotarod performance of rats 1.2 hour after subcutaneous administration of compound; assay type: functional, organism-based
Rattus norvegicus [28] = experiment: Deterioration of rotarod performance of rats 1-2 hour after peroral administration of compound; assay type: functional, organism-based; outline: as §2

Chain of Mu-type opioid receptor (Homo sapiens) (P35372 whole entry): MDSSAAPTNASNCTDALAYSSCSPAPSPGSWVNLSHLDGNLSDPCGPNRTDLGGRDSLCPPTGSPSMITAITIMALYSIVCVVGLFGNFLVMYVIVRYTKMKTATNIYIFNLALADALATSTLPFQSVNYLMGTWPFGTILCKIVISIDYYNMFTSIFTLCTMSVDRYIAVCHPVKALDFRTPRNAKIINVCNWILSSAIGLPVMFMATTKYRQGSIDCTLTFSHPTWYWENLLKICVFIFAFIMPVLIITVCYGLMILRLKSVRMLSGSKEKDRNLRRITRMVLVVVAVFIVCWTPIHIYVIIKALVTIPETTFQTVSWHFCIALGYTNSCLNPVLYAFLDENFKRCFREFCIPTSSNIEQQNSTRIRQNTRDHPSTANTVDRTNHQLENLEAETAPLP
Chain of Substance-P receptor (Homo sapiens) (P25103 whole entry): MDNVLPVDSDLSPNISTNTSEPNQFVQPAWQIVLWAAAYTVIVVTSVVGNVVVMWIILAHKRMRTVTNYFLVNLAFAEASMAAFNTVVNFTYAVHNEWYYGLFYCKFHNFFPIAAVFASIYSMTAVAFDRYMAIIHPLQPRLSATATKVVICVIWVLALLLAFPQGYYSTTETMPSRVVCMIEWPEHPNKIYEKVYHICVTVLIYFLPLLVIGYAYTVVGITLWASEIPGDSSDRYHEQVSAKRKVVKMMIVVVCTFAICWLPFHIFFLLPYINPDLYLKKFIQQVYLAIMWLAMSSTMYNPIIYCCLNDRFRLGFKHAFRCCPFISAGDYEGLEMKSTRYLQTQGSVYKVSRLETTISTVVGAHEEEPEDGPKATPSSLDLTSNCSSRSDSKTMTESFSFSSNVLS
T1 sequence (Q9Z0U4 whole entry): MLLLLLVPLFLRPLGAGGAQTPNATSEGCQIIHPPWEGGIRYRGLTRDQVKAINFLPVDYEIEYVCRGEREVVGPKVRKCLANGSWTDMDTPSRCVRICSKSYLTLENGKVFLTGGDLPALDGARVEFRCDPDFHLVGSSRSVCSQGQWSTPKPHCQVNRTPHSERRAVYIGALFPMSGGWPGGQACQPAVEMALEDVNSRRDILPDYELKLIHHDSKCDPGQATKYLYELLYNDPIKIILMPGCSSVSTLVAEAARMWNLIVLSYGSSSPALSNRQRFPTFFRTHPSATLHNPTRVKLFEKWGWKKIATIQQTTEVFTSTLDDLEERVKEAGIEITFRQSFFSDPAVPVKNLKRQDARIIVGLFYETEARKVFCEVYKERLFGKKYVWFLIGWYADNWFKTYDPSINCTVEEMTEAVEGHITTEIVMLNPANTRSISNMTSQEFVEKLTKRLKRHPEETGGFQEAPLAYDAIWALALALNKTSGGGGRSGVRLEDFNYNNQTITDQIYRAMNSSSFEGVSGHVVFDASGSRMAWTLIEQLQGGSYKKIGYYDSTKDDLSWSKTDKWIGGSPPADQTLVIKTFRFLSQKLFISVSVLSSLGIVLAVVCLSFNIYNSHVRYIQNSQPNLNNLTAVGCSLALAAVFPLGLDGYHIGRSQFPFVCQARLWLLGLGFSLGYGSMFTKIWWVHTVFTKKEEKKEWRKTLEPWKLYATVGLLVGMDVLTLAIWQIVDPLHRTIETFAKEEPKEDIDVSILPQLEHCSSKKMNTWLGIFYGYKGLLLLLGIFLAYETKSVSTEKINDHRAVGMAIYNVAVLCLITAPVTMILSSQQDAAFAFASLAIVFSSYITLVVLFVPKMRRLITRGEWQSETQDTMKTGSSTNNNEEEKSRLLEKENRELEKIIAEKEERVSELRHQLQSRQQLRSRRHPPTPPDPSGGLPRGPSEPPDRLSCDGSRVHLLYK
T1 sequence (O88871 whole entry): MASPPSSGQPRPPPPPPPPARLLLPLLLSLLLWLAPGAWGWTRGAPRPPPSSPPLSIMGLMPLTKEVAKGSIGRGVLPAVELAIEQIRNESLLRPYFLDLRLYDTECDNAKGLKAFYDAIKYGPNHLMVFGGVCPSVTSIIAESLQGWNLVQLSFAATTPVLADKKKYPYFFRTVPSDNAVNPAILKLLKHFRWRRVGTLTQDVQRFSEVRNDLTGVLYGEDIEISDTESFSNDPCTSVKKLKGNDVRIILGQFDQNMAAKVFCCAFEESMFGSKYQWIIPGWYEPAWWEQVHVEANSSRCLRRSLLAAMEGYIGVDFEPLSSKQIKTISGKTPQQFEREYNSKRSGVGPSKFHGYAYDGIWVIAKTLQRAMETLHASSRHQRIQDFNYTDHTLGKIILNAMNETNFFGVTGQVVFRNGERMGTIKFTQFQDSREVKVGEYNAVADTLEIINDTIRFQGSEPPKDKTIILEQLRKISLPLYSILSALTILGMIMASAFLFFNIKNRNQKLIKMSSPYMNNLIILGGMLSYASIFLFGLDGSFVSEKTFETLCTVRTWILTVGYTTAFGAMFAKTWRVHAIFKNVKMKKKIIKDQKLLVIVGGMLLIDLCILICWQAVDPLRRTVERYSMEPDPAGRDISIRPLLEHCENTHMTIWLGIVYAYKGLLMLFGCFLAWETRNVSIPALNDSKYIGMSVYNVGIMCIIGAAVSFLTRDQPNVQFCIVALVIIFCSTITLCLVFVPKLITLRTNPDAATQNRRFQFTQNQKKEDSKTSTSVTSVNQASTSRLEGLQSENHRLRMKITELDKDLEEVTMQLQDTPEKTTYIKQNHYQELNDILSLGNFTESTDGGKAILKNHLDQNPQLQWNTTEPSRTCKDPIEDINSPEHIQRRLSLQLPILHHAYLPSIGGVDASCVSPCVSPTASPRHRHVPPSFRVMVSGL
T2 sequence (Q9UBS5 whole entry): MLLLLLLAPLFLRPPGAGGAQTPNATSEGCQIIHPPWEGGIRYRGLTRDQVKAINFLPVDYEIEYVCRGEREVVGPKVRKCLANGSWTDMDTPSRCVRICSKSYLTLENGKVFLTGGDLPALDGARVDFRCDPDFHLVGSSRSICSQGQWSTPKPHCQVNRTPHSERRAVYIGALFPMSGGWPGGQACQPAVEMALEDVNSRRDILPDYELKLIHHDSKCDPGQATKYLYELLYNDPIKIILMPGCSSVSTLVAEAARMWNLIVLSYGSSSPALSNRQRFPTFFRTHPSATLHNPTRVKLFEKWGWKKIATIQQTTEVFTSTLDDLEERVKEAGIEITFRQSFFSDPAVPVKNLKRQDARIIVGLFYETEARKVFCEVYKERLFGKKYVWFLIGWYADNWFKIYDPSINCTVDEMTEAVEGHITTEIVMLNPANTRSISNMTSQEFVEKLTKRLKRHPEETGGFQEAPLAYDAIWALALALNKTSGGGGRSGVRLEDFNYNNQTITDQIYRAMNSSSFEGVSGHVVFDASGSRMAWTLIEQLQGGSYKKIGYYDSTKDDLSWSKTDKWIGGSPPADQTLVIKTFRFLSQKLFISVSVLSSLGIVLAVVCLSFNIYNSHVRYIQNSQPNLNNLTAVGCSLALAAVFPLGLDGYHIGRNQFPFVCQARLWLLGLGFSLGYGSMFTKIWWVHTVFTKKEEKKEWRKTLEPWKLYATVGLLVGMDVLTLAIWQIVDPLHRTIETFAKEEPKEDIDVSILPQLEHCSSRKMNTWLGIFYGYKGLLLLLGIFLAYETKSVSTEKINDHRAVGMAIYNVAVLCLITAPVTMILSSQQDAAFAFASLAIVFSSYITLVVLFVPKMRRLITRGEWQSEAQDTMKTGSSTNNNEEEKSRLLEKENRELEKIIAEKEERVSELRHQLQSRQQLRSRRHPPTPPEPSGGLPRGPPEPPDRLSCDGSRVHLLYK
T2 sequence (O75899 whole entry): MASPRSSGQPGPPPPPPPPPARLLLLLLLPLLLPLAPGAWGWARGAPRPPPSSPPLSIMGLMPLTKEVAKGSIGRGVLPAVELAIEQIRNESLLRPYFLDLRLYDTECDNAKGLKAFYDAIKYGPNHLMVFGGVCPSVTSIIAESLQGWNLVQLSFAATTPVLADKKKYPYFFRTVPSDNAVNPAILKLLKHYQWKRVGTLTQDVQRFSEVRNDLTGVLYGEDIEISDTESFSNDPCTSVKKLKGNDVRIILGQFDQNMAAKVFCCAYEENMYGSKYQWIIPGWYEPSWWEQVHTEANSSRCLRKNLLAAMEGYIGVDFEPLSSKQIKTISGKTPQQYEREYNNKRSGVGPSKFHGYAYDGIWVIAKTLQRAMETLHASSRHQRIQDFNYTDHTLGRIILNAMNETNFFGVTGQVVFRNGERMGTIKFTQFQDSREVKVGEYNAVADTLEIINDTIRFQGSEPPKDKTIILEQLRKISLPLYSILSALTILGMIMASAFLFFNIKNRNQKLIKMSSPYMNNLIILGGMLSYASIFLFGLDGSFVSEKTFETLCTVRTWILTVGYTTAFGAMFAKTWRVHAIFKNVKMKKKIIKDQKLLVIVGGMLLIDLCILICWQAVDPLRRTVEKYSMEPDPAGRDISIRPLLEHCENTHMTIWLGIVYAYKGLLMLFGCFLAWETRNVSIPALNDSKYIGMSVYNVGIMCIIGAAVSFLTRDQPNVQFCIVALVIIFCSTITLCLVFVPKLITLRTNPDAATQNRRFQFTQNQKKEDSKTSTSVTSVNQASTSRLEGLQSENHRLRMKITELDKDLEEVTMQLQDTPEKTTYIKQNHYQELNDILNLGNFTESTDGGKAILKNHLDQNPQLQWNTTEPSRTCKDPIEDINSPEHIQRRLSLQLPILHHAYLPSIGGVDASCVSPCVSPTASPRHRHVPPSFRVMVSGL

For `CCP(=O)(O)CCCN`, the IC50 (GABA B receptor [1]) was 1.98 µM, the IC50 [2] was “Not Active” and the IC50 (GABA-B receptor [3]) was 1.35 µM.

With `NCC(CC(=O)O)c1ccc(Cl)cc1` (racemic) [BACLOFEN] the IC50 ([2]; read-out: IC50) was 1050 µM, the EC50 (Rattus norvegicus [4]) was 52 µM/kg and the EC50 (Rattus norvegicus [5]) was 24 µM/kg.

`CP(=O)(O)C[C@@H](O)CN` showed an inhibition [6] of 7%, an inhibition [7] of 36% and an inhibition [8] of 0%. The inhibition [9] was 16%, the inhibition [10] was 0% and the inhibition [11] was 0%. The inhibition [12] was 0%, the inhibition [13] was 9% and the inhibition [14] was 0%. For the same compound, the IC50 (GABA B receptor [15]) was 0.045 µM, the inhibition [16] was 22% and the IC50 [17] was 0.161 µM. For the same compound, the inhibition [18] was 0%, the inhibition [19] was 0% and the EC50 (Rattus norvegicus [4]) was 36 µM/kg. The EC50 (Rattus norvegicus [5]) was 2 µM/kg, the IC50 (Rattus norvegicus [20]) was 0.4 µM and the inhibition [21] was 7%.

`CP(=O)(O)CCCN` gave an inhibition [6] of 46%, an inhibition [22] of 0% and an inhibition [8] of 0%. The inhibition [9] was 6%, the inhibition [10] was 9% and the inhibition [11] was 6%. The inhibition [12] was 0%, the inhibition [13] was 0% and the inhibition [14] was 0%. The IC50 [2] was “Not Active”, the inhibition [16] was 30% and the IC50 [17] was 0.05 µM. For the same compound, the inhibition [18] was 0%, the inhibition [19] was 0% and the EC50 (Rattus norvegicus [5]) was 2 µM/kg. The IC50 (Rattus norvegicus [20]) was 0.45 µM and the inhibition [21] was 2%.

`CP(=O)(O)/C=C/CN` gave an IC50 (GABA B receptor [15]) of 0.665 µM.

With `NCC(O)C[PH](=O)O` (centres undefined) the IC50 (GABA-B receptor [3]) was 0.018 µM.

In the case of `CC(CCN)P(C)(=O)O` (centres undefined), the IC50 (GABA B receptor [15]) is reported as 0.14 µM and the IC50 (GABA-B receptor [23]) is reported as 0.166 µM.

For `NCCCP(=O)(O)CO`, the IC50 (GABA B receptor [15]) was 1.05 µM.

Compound `NCC(O)(C[PH](=O)O)c1ccc(Cl)cc1` (centres undefined) has an IC50 (GABA B receptor [15]) of 0.065 µM.

`NCCC[PH](=O)O` showed an inhibition [6] of 13%, an inhibition [7] of 0% and an inhibition [9] of 2%. For the same compound, the inhibition [11] was 16%, the inhibition [12] was 24% and the inhibition [24] was 0%. The inhibition [14] was 65%, the IC50 (GABA B receptor [1]) was 0.0054 µM and the IC50 ([2]; read-out: IC50) was 1.7 µM. For the same compound, the IC50 (GABA-B receptor [3]) was 0.0024 µM, the inhibition [16] was 0% and the IC50 [17] was 60 µM. For the same compound, the inhibition [18] was 27%, the inhibition [19] was 0% and the EC50 (Rattus norvegicus [5]) was > 813 µM/kg. It also gave an IC50 (Rattus norvegicus [20]) of 0.106 µM and an inhibition [21] of 9%.

Work on `NCCC(c1ccccc1)[PH](=O)O` (centres undefined) yielded an inhibition [25] of 10%.

`NCC(C[PH](=O)O)c1ccccc1` (centres undefined) gave an IC50 (GABA-B receptor [26]) of 0.88 µM.

`NCC(C[PH](=O)O)c1ccc(F)cc1` (centres undefined) showed an IC50 (GABA-B receptor [26]) of 0.36 µM.

With `NC[C@H](CC(=O)O)c1ccc(Cl)cc1` [ARBACLOFEN] the IC50 ([2]; read-out: IC50) was 964 µM, the IC50 [17] was 0.325 µM and the EC50 (Rattus norvegicus [5]) was 9 µM/kg. The EC50 (Rattus norvegicus [27]) was 16 µM/kg and the IC50 (Rattus norvegicus [20]) was 0.33 µM.

`NCCCP(=O)(O)O` gave an IC50 (GABA B receptor [15]) of 6.81 µM.

Compound `CP(=O)(O)/C=C\CN` has an IC50 (GABA B receptor [15]) of 16.6 µM.

`CP(=O)(O)C(CCN)C(F)(F)F` (centres undefined) showed an IC50 (GABA B receptor [15]) of 67.6 µM.

`CP(=O)(O)CC(O)CN` (centres undefined) showed an IC50 (GABA B receptor [15]) of 0.077 µM and an IC50 (GABA-B receptor [23]) of 0.029 µM.

For `NC[C@@H](CC(=O)O)c1ccc(Cl)cc1`, the IC50 ([2]; read-out: IC50) was 1560 µM, the EC50 (Rattus norvegicus [5]) was > 200 µM/kg and the EC50 (Rattus norvegicus [28]) was > 200 µM/kg. The IC50 (Rattus norvegicus [20]) was 213 µM.

`NCC(O)CP(=O)(O)C(F)F` (centres undefined) gave an IC50 (GABA B receptor [15]) of 0.213 µM.

With `NCCCP(=O)(O)C(F)F` the IC50 (GABA B receptor [15]) was 0.089 µM, the EC50 (Rattus norvegicus [5]) was 22 µM/kg and the IC50 (Rattus norvegicus [20]) was 10.6 µM.

`NCC(C[PH](=O)O)c1ccc(Cl)cc1` (centres undefined) showed an IC50 (GABA-B receptor [26]) of 0.039 µM and an EC50 (Rattus norvegicus [5]) of 19 µM/kg.

Compound `CCC(CCN)P(C)(=O)O` (centres undefined) has an IC50 (GABA B receptor [15]) of 18.5 µM.

With `CP(=O)(O)C(O)CCN` (centres undefined) the IC50 (GABA B receptor [15]) was 1.16 µM.

`CP(=O)(O)C[C@H](O)CN` showed an IC50 (GABA B receptor [15]) of 0.152 µM, an IC50 [17] of 0.425 µM and an EC50 (Rattus norvegicus [4]) of 135 µM/kg. For the same compound, the EC50 (Rattus norvegicus [5]) was 13 µM/kg and the IC50 (Rattus norvegicus [20]) was 0.6 µM.
